# From ChEMBL document CHEMBL2331403, “Discovery and optimization of a novel series of potent mutant B-Raf(V600E) selective kinase inhibitors” (J Med Chem, 2013)
# Experiments:
# [1] = tested on: Plasma; test: Fraction unbound in human plasma by LC-MS/MS analysis; type: ADME, cell-free
# [2] = Oral bioavailability in Han Wistar rat at 10 mg/kg; type: ADME, organism-based; settings: in vivo
# Outline: (§1)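 Rat PK study: oral dose 10 mg/kg in 0.1% HPMC; intravenous dose 3 mg/kg in 40% DMA/40% TEG/20% saline. Half-life taken from the iv arm; F not determined where no oral dose was given.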
# [3] = Volume of distribution at steady state in Han Wistar rat at 10 mg/kg, po and 3 mg/kg, iv; type: ADME, organism-based; settings: in vivo, read-out: Vdss; outline: as §1
# [4] = tested on: Plasma; test: Drug uptake in plasma of po dosed nude mouse xenografted with human A375 cells after 2 hrs; type: ADME, organism-based, A-375; settings: in vivo
# Outline: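 A375 xenograft mice given a single oral dose; tumors and plasma harvested 2 h later. Tumor pERK measured by Western blot with equal protein loading, normalized to total ERK, and expressed as percent reduction in pERK.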
Compound,Cp(f) [1],bioavailability [2],Vd [3],Drug uptake [4]
CC(=O)N[C@H](C)c1ccc(Nc2ncc3cc(-c4ccncc4)c(C)cc3n2)cc1,1.9%,,,
C[C@@H](NC1=CC(=O)NCC1)c1ccc(Nc2ncc3cc(-c4ccncc4)ccc3n2)cc1,2.3%,,,
C[C@@H](NC(=O)C1CCNCC1)c1ccc(Nc2ncc3cc(-c4ccncc4)ccc3n2)cc1,3.4%,,,
CC(=O)N[C@H](C)c1ccc(Nc2ncc3cc(-c4ccncc4)cc(Cl)c3n2)cc1,< 1%,,,
COCCNC(C)c1ccc(Nc2ncc3cc(-c4ccncc4)ccc3n2)cc1 (configuration not stated),9.4%,31%,4.9 L/kg,
COCCN(C)c1ccc(Nc2ncc3cc(-c4ccncc4)ccc3n2)cc1,< 1%,,,
COCCC(=O)N(C)c1ccc(Nc2ncc3cc(-c4ccncc4)ccc3n2)cc1,,60%,0.7 L/kg,
C[C@@H](NC(=O)[C@H]1CCCCN1)c1ccc(Nc2ncc3cc(-c4ccncc4)ccc3n2)cc1,5.1%,28%,13 L/kg,
COCCC(=O)N[C@H](C)c1ccc(Nc2ncc3cc(-c4ccncc4)ccc3n2)cc1,1.5%,,,
CC(=O)N[C@H](C)c1ccc(Nc2ncc3cc(-c4ccncc4)cc(C)c3n2)cc1,< 1%,,,
C[C@@H](NC(=O)C1CCCCN1C)c1ccc(Nc2ncc3cc(-c4ccncc4)ccc3n2)cc1 (mixture of isomers),3.8%,,,
C[C@@H](NC1=CC(=O)CCC1)c1ccc(Nc2ncc3cc(-c4ccncc4)ccc3n2)cc1,1.3%,17%,0.67 L/kg,
CC(=O)N[C@H](C)c1ccc(Nc2ncc3cc(-c4ccncc4)c(Cl)cc3n2)cc1,< 1%,,,
C[C@@H](NC(=O)[C@H]1CCCNC1)c1ccc(Nc2ncc3cc(-c4ccncc4)ccc3n2)cc1,1.7%,,,
C[C@@H](NC(=O)[C@H]1CCCN1)c1ccc(Nc2ncc3cc(-c4ccncc4)ccc3n2)cc1,1.4%,,,
CC(=O)N[C@H](C)c1ccc(Nc2ncc3cc(-c4ccncc4)ccc3n2)cc1,6%,100%,0.8 L/kg,Dose-dependent effect
C[C@@H](NC(=O)[C@H]1CCCCN1CCO)c1ccc(Nc2ncc3cc(-c4ccncc4)ccc3n2)cc1,3.4%,,,
COc1cc2nc(Nc3ccc([C@@H](C)NC(C)=O)cc3)ncc2cc1-c1ccncc1,,,0.67 L/kg,
C[C@@H](NC1=CC(=O)CNC1)c1ccc(Nc2ncc3cc(-c4ccncc4)ccc3n2)cc1,3.6%,,7.9 L/kg,
CC(=O)NC(C)c1ccc(Nc2ncc3cc(-c4ccncc4)ccc3n2)cc1 (configuration not stated),5%,,,
COCCC(=O)N[C@@H](C)c1ccc(Nc2ncc3cc(-c4ccncc4)ccc3n2)cc1,< 1%,,,
